The source of these data is ChEMBL document CHEMBL1121366, “Synthesis and immunological activity of 5,6,6a,8,9,11a-hexahydronaphth[1',2':4,5]imidazo[2,1-b]thiazoles and 5,6,6a,9,10,11a-hexahydroanaphth[2',1':4,5]imidazo[2,1-b]thiazoles” (J Med Chem, 1980).

As a reminder, the LD50 is the dose expected to kill half of the subjects tested. A higher LD50 goes with a less toxic substance.

Data set [1] has as its system Mus musculus. The data set can be described thus: Effect on humoral immune response in mice against sheep red blood cells by the plaque-forming cell (PFC/10e 6 spleen cells) method in experiment 9 at dose 12 mg/kg. It counts as functional. The method in brief: (§1)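 Male CDF1 (Balb/c × DBA/2Cr) mice, 8-10 weeks old, groups of four, were immunized iv with 1 × 10^8 SRBC in PBS. After 24 h they received a single sc inguinal dose in saline, or as a suspension in saline with 1% Me2SO. Spleens were taken 4 days later and hemolytic plaque-forming cells counted by Cunningham's method. Values are the mean of four mice ± SE, with a paired Student's t test against the control.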

In data set [2] the test system is Mus musculus. Put plainly: Tested for increase in foot-pad thickness (mm) by its effect on cellular immune response in mice against sheep red blood cells by DHR method in experiment 17 at dose 12 mg/kg. The format is functional. Put shortly:
(§2)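 Male ICR mice, 8-10 weeks old, groups of four, were sensitized with 1 × 10^8 SRBC in PBS into one hind footpad and dosed sc in the inguinal region, in saline or in saline with 1% Me2SO. Four days later the other footpad was challenged with 1 × 10^8 SRBC. Foot thickness was gauged just before and 24 h after challenge, and the increase was reported as mean of four ± SE.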

Data set [3] concerns Mus musculus. The data set can be described thus: Effect on humoral immune response in mice against sheep red blood cells by the plaque-forming cell (PFC/10e 6 spleen cells) method in experiment 9 at dose 3 mg/kg. It counts as functional. Put shortly: as §1
The test system of data set [4] is Mus musculus. Put plainly: Tested for increase in foot-pad thickness (mm) by its effect on cellular immune response in mice against sheep red blood cells by the DHR method in experiment 17 at dose 3 mg/kg. It counts as functional. Put shortly: as §2
A short description of data set [5]: Acute lethal dose was determined in mice upon intravenous administration. It counts as ADME, organism-based. The conditions noted are these: mouse, in vivo. Put shortly: (§3)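 Male mice, 8–10 weeks old, CDF1 (Balb/c × DBA/2Cr). Groups of six dosed once, either iv or sc. Three to five dose levels were chosen from 400, 300, 150, 80, 40, 20 and 10 mg/kg. LD50 was calculated by the Litchfield–Wilcoxon method. Vehicle was saline or saline with 1% Me2SO, depending on compound.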

Data set [6] relates to Mus musculus. The data set can be described thus: Effect on humoral immune response in mice against sheep red blood cells by the plaque-forming cell (PFC/10e6 spleen cells) method in experiment 8 at dose 12 mg/kg. It counts as functional. The method in brief: as §1
Data set [7] deals with Mus musculus. The data set can be described thus: Effect on humoral immune response in mice against sheep red blood cells by the plaque-forming cell (PFC/10e6 spleen cells) method in experiment 8 at dose 3 mg/kg. The format is functional. The method in brief:
as §1

In data set [8] the test system is Mus musculus. The data set can be described thus: Tested for increase in foot-pad thickness (mm) by its effect on cellular immune response in mice against sheep red blood cells by the DHR method in experiment 12 at dose 3 mg/kg. It counts as functional. The method in brief:
(§4)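 Delayed-type hypersensitivity was run in male CDF1 (Balb/c × DBA/2Cr) mice, 8-10 weeks old, groups of four. Mice were sensitized with 1 × 10^8 SRBC in PBS into one hind footpad, with sc inguinal dosing in saline or in 1% Me2SO-saline. Four days later the opposite footpad was challenged with 1 × 10^8 SRBC. The read-out was the gauge-measured increase in thickness from just before to 24 h after challenge, as mean ± SE (n = 4).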

In data set [9] the test system is Mus musculus. The data set can be described thus: Effect on humoral immune response in mice against sheep red blood cells by the plaque-forming cell (PFC/10e6 spleen cells) method in experiment 3 at dose 12 mg/kg. It counts as functional. Put shortly:
(§5)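 Male ICR mice, 8-10 weeks old, groups of four, were immunized iv with 1 × 10^8 SRBC in PBS. After 24 h they received a single sc inguinal dose in saline, or as a suspension in saline with 1% Me2SO. Splenic hemolytic plaque-forming cells were counted 4 days later by Cunningham's method. Values are the mean of four ± SE, with a paired t test against the control.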

Data set [10] deals with Mus musculus. The data set can be described thus: Tested for increase in foot-pad thickness (mm) by its effect on cellular immune response in mice against sheep red blood cells by DHR method in experiment 12 at dose 12 mg/kg. The format is functional. Put shortly:
as §4

In data set [11] the test system is Mus musculus. Put plainly: Effect on humoral immune response in mice against sheep red blood cells by the plaque-forming cell (PFC/10e6 spleen cells) method in experiment 3 at dose 3 mg/kg. The format is functional. Put shortly: as §5
Data set [12] concerns Mus musculus. Put plainly: Effect on humoral immune response in mice against sheep red blood cells by the plaque-forming cell (PFC/10e6 spleen cells) method in experiment 6 at dose 12 mg/kg. It counts as functional. Put shortly:
as §1

Data set [13] concerns Mus musculus. The data set can be described thus: Tested for increase in foot-pad thickness (mm) by its effect on cellular immune response in mice against sheep red blood cells by the DHR method in experiment 15 at dose 3 mg/kg. It counts as functional. Put shortly: (§6)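 Male mice, 8–10 weeks old, ICR strain. Groups of four were sensitized with 1 × 10^8 SRBC in PBS into one hind footpad, with compound given sc in the inguinal region in saline or saline/1% Me2SO. Four days later, 1 × 10^8 SRBC were injected into the other hind footpad. Foot thickness was measured with a dial gauge just before and 24 h after this challenge, and the increase was taken as the difference. Values are the mean of four mice ± SE.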

Data set [14] relates to Mus musculus. The data set can be described thus: Tested for increase in foot-pad thickness (mm) by its effect on cellular immune response in mice against sheep red blood cells by DHR method in experiment 15 at dose 12 mg/kg. It counts as functional. Put shortly:
as §6

Data set [15] deals with Mus musculus. The data set can be described thus: Effect on humoral immune response in mice against sheep red blood cells by the plaque-forming cell (PFC/10e6 spleen cells) method in experiment 6 at dose 3 mg/kg. It counts as functional. The method in brief: as §1
Data set [16] concerns Mus musculus. Put plainly: Tested for increase in foot-pad thickness (mm) by its effect on cellular immune response in mice against sheep red blood cells by DHR method in experiment 13 at dose 12 mg/kg. It counts as functional. The method in brief: as §2
The subject of data set [17] is Mus musculus. Put plainly: Effect on humoral immune response in mice against sheep red blood cells by the plaque-forming cell (PFC/10e6 spleen cells) method in experiment 4 at dose 12 mg/kg. It counts as functional. The method in brief: as §1
Data set [18] has as its system Mus musculus. The data set can be described thus: Effect on humoral immune response in mice against sheep red blood cells by the plaque-forming cell (PFC/10e6 spleen cells) method in experiment 4 at dose 3 mg/kg. The format is functional. The method in brief:
as §1

The subject of data set [19] is Mus musculus. Put plainly: Tested for increase in foot-pad thickness (mm) by its effect on cellular immune response in mice against sheep red blood cells by the DHR method in experiment 13 at dose 3 mg/kg. The format is functional. Put shortly: as §2
Data set [20] relates to Mus musculus. The data set can be described thus: Effect on humoral immune response in mice against sheep red blood cells by the plaque-forming cell (PFC/10e6 spleen cells) method in experiment 7 at dose 3 mg/kg. It counts as functional. Put shortly:
(§7)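 Male mice, 8–10 weeks old, CDF1 (Balb/c × DBA/2Cr) in experiment 7. Groups of four were immunized iv with 1 × 10^8 SRBC in PBS. After 24 h, compound was given sc in the inguinal region in saline or saline/1% Me2SO. Four days later, splenic hemolytic plaque-forming cells were counted by the Cunningham method and expressed per 10^6 spleen cells. Values are the mean of four mice ± SE.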

The test system of data set [21] is Mus musculus. The data set can be described thus: Effect on humoral immune response in mice against sheep red blood cells by the plaque-forming cell (PFC/10e6 spleen cells) method in experiment 7 at dose 12 mg/kg. The format is functional. Put shortly: as §7
For data set [22], the system named is Mus musculus. Put plainly: Effect on humoral immune response in mice against sheep red blood cells by the plaque-forming cell (PFC/10e6 spleen cells) method in experiment 5 at dose 3 mg/kg. The format is functional. The method in brief:
as §1

The test system of data set [23] is Mus musculus. Put plainly: Tested increase in foot-pad thickness (mm) by its effect on cellular immune response in mice against sheep red blood cells by the DHR method in experiment 16 at dose 3 mg/kg. It counts as functional. Put shortly:
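Male ICR mice, 8–10 weeks old, groups of four. Sensitized with SRBC (1 × 10^8) in PBS injected into one hind footpad; compound given sc in the inguinal region in saline or in saline with 1% Me2SO. Four days later the other hind footpad was challenged with SRBC (1 × 10^8). Dial gauge read just before and 24 h after challenge. Value is the mean increase ± SE.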

The nature of data set [24]: Acute lethal dose was determined in mice upon subcutaneous administration. It counts as ADME, organism-based. The conditions noted are these: mouse, in vivo, sc. Put shortly:
as §3

For data set [25], the system named is Mus musculus. The data set can be described thus: Effect on humoral immune response in mice against sheep red blood cells by the plaque-forming cell (PFC/10e6 spleen cells) method in experiment 5 at dose 12 mg/kg. It counts as functional. The method in brief: as §1
For data set [26], the system named is Mus musculus. The data set can be described thus: Tested for increase in foot-pad thickness (mm) by its effect on cellular immune response in mice against sheep red blood cells by DHR method in experiment 14 at dose 12 mg/kg. It counts as functional. The method in brief:
as §4

The subject of data set [27] is Mus musculus. The data set can be described thus: Tested for increase in foot-pad thickness (mm) by its effect on cellular immune response in mice against sheep red blood cells by the DHR method in experiment 14 at dose 3 mg/kg. The format is functional. The method in brief: as §4

For the compound `CC1=C(c2ccccc2)N2C(=NC3c4ccccc4CCC32)S1` (stereo not given), the results for the PFC in the data set with Mus musculus [1] and in the data set with Mus musculus [3] were 470 and 740, respectively. In addition, the Increase in footpad thickness in the data set on Mus musculus [2] amounted to 0.32 mm; with Mus musculus [4], 0.2 mm.
Compound `C[C@@H]1SC2=NC3c4ccccc4CCC3N2[C@@]1(O)c1ccccc1` (stereo not given in full) had an LD50 in [5] of 170 mg/kg. The figures for the PFC in the data set with Mus musculus [6] and in the data set with Mus musculus [7] were 1120 and 550, respectively. Further, the Increase in footpad thickness was 0.52 mm in the data set with Mus musculus [2] and 0.28 mm in the data set on Mus musculus [4].
With `Fc1ccc2c(c1)CCC1N=C3SCCN3C21` (trans isomer), the Increase in footpad thickness in the data set with Mus musculus [8] and with Mus musculus [10] was 0.42 mm throughout. Besides, the values for the PFC in the data set with Mus musculus [9] and in the data set on Mus musculus [11] were 2070 and 2550, respectively.
For the compound `Brc1ccc2c(c1)C1C(CC2)N=C2SCCN21` (stereo not given), the PFC in the data set on Mus musculus [12] turned out to be 870; with Mus musculus [15], 980. Besides, the Increase in footpad thickness in the data set on Mus musculus [13] is 0.35 mm; in the data set on Mus musculus [14] it was 0.38 mm.
`Clc1ccc2c(c1)CCC1C2N=C2SCCN21` (cis isomer): the Increase in footpad thickness in the data set on Mus musculus [16] was determined as 0.33 mm; in the data set with Mus musculus [19], 0.26 mm. Also, the results for the PFC with Mus musculus [17] and with Mus musculus [18] were 970 and 1560, respectively.
On to `c1ccc([C@H]2CN3CCSC3=N2)cc1` [LEVAMISOLE], for which the PFC in the data set with Mus musculus [20] turned out to be 1390; in the data set with Mus musculus [21], 970; in the data set with Mus musculus [12] it was 1330; with Mus musculus [9], 1870; in the data set with Mus musculus [22] it was 1330; in the data set with Mus musculus [6], 1200. Moreover, the PFC in the data set on Mus musculus [11] turned out to be 2820; in the data set on Mus musculus [17], 1800; in the data set on Mus musculus [18] it was 1380; in the data set on Mus musculus [25], 1670; in the data set with Mus musculus [7], 570; with Mus musculus [15], 1850. Besides, the LD50 in data set [5] was determined as 15 mg/kg; in data set [24], 136 mg/kg. For the same compound, the Increase in footpad thickness in the data set with Mus musculus [23] worked out at 0.34 mm.
Regarding `Clc1ccc2c(c1)CCC1N=C3SCCN3C21` (trans isomer), the Increase in footpad thickness in the data set on Mus musculus [26] stood at 0.36 mm; with Mus musculus [27] it was 0.39 mm. The results for the PFC with Mus musculus [22] and with Mus musculus [25] were 1060 and 820, respectively.
